Measurements from ChEMBL document CHEMBL3997772, “Tyrosyl-DNA Phosphodiesterase 1 Inhibitors: Usnic Acid Enamines Enhance the Cytotoxic Effect of Camptothecin” (J Nat Prod, 2016).

Assays:
[1] = target: T1, Tyrosyl-DNA phosphodiesterase 1 (Homo sapiens, UniProt Q9NUW8); experiment: Inhibition of recombinant TDP1 (unknown origin) using 5'-(5,6 FAM-aac gtc agg gtc ttc c-BHQ1)-3' as substrate measured at 1 min interval by fluorimetric method
Outline: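 Recombinant TDP1 1.3 nM with 50 nM FAM/BHQ1 biosensor in 50 mM Tris-HCl pH 8.0, 50 mM NaCl, 7 mM β-mercaptoethanol, 26 °C. Fluorescence read each minute (Ex485/Em520). Slope over 0–7 min linear phase compared with DMSO control; IC50 from 11-point concentration-response curve.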

[2] = Cytotoxicity against human MCF7 cells over expressing TDP1 assessed as reduction in viable cells after 72 hrs by MTT assay; assay type: cell-based; conditions: MCF7 cells overexpressing TDP1
Outline: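 MCF-7 cells (~2000/well) grown 24 h at 37 °C in IMDM, 5% CO2, then exposed to 0.1–100 μM compound for 72 h. Viable cells by MTT test; CC50 = concentration reducing cell number 50% vs untreated controls; average of three independent experiments.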

[3] = target: T1, Tyrosyl-DNA phosphodiesterase 1; experiment: Inhibition of TDP1 in human MCF7 cells assessed as potentiation of camptothecin-induced cytotoxicity by measuring fold reduction in camptothecin CC50 at 0.5 uM after 72 hrs by MTT assay relative to camptothecin alone; assay type: cell-based
Outline: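 MCF-7 cells (~2000/well), pre-grown 24 h at 37 °C in IMDM, 5% CO2, treated with graded camptothecin plus 0.5 μM enamine for 72 h. Viability by MTT; camptothecin CC50 taken as 50% reduction in cell number vs untreated controls, compared with and without enamine.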

[4] = target: T1, Tyrosyl-DNA phosphodiesterase 1; experiment: Inhibition of recombinant TDP1 (unknown origin) assessed as reduction in BHQ1 excision from 3'-end of [32P]-labeled oligonucleotide substrate after 20 mins by polyacrilamide gel electrophoresis
[5] = Cytotoxicity against human A549 cells assessed as reduction in viable cells after 72 hrs by MTT assay; assay type: cell-based
Outline: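 A-549 cells treated with compounds; after 72 h, viable cells measured by MTT colorimetric test. CC50 = concentration reducing cell number by 50% versus untreated controls.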

[6] = target: T1, Tyrosyl-DNA phosphodiesterase 1; experiment: Inhibition of TDP1 in human A549 cells assessed as potentiation of camptothecin-induced cytotoxicity by measuring fold reduction in camptothecin CC50 at 0.5 uM after 72 hrs by MTT assay relative to camptothecin alone; assay type: cell-based
Outline: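 A-549 cells treated with graded camptothecin plus 0.5 μM enamine; viability by MTT after 72 h. Camptothecin CC50 compared with and without enamine.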

T1 sequence (Q9NUW8 whole entry): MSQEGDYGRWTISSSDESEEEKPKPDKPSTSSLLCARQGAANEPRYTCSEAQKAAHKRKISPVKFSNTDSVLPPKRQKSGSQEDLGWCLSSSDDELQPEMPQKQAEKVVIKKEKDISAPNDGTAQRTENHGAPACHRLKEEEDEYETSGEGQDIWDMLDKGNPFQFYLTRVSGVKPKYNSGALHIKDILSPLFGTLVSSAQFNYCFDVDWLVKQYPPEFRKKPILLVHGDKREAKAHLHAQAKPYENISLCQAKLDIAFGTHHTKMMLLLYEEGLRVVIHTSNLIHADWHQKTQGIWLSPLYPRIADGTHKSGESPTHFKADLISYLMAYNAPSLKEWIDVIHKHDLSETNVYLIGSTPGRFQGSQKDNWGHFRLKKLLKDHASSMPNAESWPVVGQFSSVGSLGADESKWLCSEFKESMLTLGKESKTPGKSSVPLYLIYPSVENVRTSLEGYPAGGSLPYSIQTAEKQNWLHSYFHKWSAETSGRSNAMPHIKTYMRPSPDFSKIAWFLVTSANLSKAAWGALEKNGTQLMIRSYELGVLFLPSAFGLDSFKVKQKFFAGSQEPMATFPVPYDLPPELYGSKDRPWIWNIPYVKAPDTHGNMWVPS

SMILES | IC50 [1] | CC50 at 72 h [2] | fold change (FC) [3] | IC50 [4] | CC50 at 72 h [5] | fold change (FC) [6]
CC(=O)c1c(O)c(C)c(O)c2c1OC1=CC(=O)/C(=C(/C)Nc3ccc(Cl)cc3)C(=O)[C@@]12C | 1.81 µM | > 50 µM | 0.51 | – | – | –
CC(=O)c1c(O)c(C)c(O)c2c1OC1=CC(=O)/C(=C(/C)Nc3ccccc3)C(=O)[C@]12C | 1.92 µM | 39 µM | 1 | – | – | –
CC(=O)c1c(O)c(C)c(O)c2c1OC1=CC(=O)/C(=C(/C)NCCN(C)C)C(=O)C12C (stereo not given) | > 100 µM | 33 µM | – | – | – | –
CC(=O)c1c(O)c(C)c(O)c2c1OC1=CC(=O)/C(=C(/C)Nc3ccc(Br)cc3)C(=O)[C@]12C | 0.57 µM | 10.6 µM | 0.92 | – | – | –
CC(=O)c1c(O)c(C)c(O)c2c1OC1=CC(=O)/C(=C(/C)Nc3ccc(Br)cc3)C(=O)[C@@]12C | 0.26 µM | 39.3 µM | 1.5 | 4.6 µM | – | –
CC(=O)c1c(O)c(C)c(O)c2c1OC1=CC(=O)/C(=C(/C)Nc3ccc(Cl)cc3)C(=O)[C@]12C | 1.62 µM | 16 µM | 0.35 | – | – | –
CC(=O)c1c(O)c(C)c(O)c2c1OC1=CC(=O)/C(=C(/C)Nc3ccc(F)cc3)C(=O)[C@@]12C | 1.54 µM | 22.2 µM | 2.1 | – | – | –
CC(=O)c1c(O)c(C)c(O)c2c1OC1=CC(=O)/C(=C(/C)NCCc3ccc(O)cc3)C(=O)[C@@]12C | 0.79 µM | 21.5 µM | 12.8 | – | 70 µM | 1.3
CC(=O)c1c(O)c(C)c(O)c2c1OC1=CC(=O)/C(=C(/C)Nc3cccc(Br)c3)C(=O)C12C (stereo not given) | 0.75 µM | 18.1 µM | 12.5 | – | > 100 µM | 1.2
CC(=O)c1c(O)c(C)c(O)c2c1OC1=CC(=O)/C(=C(/C)Nc3ccc(F)cc3)C(=O)[C@]12C | 0.94 µM | > 50 µM | 1.6 | – | – | –
CC(=O)c1c(O)c(C)c(O)c2c1OC1=CC(=O)/C(=C(/C)NCCCc3cc(C(C)(C)C)c(O)c(C(C)(C)C)c3)C(=O)C12C (stereo not given) | 0.16 µM | > 50 µM | 10.5 | – | > 100 µM | 3.5
CC(=O)c1c(O)c(C)c(O)c2c1OC1=CC(=O)/C(=C(/C)NCCCN3CCOCC3)C(=O)C12C (stereo not given) | > 100 µM | 24 µM | – | – | – | –
CC(=O)c1c(O)c(C)c(O)c2c1OC1=CC(=O)/C(=C(/C)Nc3ccccc3)C(=O)[C@@]12C | 1.53 µM | > 50 µM | 1.2 | – | – | –
CC(=O)C1=C(O)C=C2Oc3c(C(C)=O)c(O)c(C)c(O)c3[C@@]2(C)C1=O [(+)-USNIC ACID] | > 100 µM | 52.3 µM | – | – | – | –
CC(=O)c1c(O)c(C)c(O)c2c1OC1=CC(=O)/C(=C(/C)NCCc3cc(C(C)(C)C)c(O)c(C(C)(C)C)c3)C(=O)C12C (stereo not given) | 0.19 µM | > 50 µM | 1.7 | – | – | –
CC(=O)C1=C(O)C=C2Oc3c(C(C)=O)c(O)c(C)c(O)c3[C@]2(C)C1=O [(-)-USNIC ACID] | > 100 µM | – | – | – | – | –
CC(=O)c1c(O)c(C)c(O)c2c1OC1=CC(=O)/C(=C(/C)Nc3cccc(F)c3)C(=O)C12C (stereo not given) | 1.39 µM | 35 µM | 12.8 | – | > 100 µM | 1.6
